The source of these data is ChEMBL document CHEMBL1141647, “Novel ofloxacin derivatives: synthesis, antimycobacterial and toxicological evaluation” (Bioorg Med Chem Lett, 2008).

Structures are written as SMILES. Values after ≈ are worked out from the molar mass of the structure shown.

In one test the test system is Mycobacterium tuberculosis. Nature of the test: Antimycobacterial activity against multidrug resistant Mycobacterium tuberculosis by agar dilution method. The class given is functional. Summed up: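 MIC99 was taken as the lowest concentration giving complete inhibition of bacterial growth.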
A general note: Agar dilution tests growth on a series of plates holding different concentrations.
Consider `CC1COc2c(N3CCN(C(c4ccccc4)c4ccc(Cl)cc4)CC3)c(F)c([N+](=O)[O-])c3c(=O)c(C(=O)O)cn1c23` (stereo not given), for which the MIC99 was 2.63 µM (≈ 1.56 µg/mL). On the same count and under the same terms, as for `CC1COc2c(N3CCN(C(=O)c4ccco4)CC3)c(F)c([N+](=O)[O-])c3c(=O)c(C(=O)O)cn1c23` (stereo not given), the figure is 1.6 µM (≈ 0.778 µg/mL); as for `COc1cc2c(cc1OC)CN(c1c(F)c([N+](=O)[O-])c3c(=O)c(C(=O)O)cn4c3c1OCC4C)CC2` (stereo not given), 3.12 µM (≈ 1.56 µg/mL).

For the compound `CC1COc2c(N3CCn4cc(C(=O)O)nc4C3)c(F)c(N)c3c(=O)c(C(=O)O)cn1c23` (stereo not given), the MIC99 stood at 1.76 µM (≈ 0.78 µg/mL). `CC1COc2c(N3CCC4(CC3)OCCO4)c(F)c([N+](=O)[O-])c3c(=O)c(C(=O)O)cn1c23` (stereo not given) showed an MIC99 of 0.09 µM (≈ 0.0404 µg/mL).

The compound `CC1COc2c(N3CCC4(CC3)OCCO4)c(F)cc3c(=O)c(C(=O)O)cn1c23` (stereo not given) displayed an MIC99 of 0.09 µM (≈ 0.0364 µg/mL). Compound `CC1COc2c(N3CCN(C(=O)C4COc5ccccc5O4)CC3)c(F)c([N+](=O)[O-])c3c(=O)c(C(=O)O)cn1c23` (stereo not given) showed an MIC99 of 1.41 µM (≈ 0.782 µg/mL). For the compound `CC1COc2c(N3CCn4cc(C(=O)O)nc4C3)c(F)cc3c(=O)c(C(=O)O)cn1c23` (stereo not given), the MIC99 came to 0.44 µM (≈ 0.188 µg/mL).

`CC1COc2c(N3CCC(n4c(=O)[nH]c5cc(Cl)ccc54)CC3)c(F)cc3c(=O)c(C(=O)O)cn1c23` (stereo not given) yielded an MIC99 of 0.76 µM (≈ 0.39 µg/mL).

Consider `CC1COc2c(N3CCC(O)(c4ccc(Cl)cc4)CC3)c(F)c([N+](=O)[O-])c3c(=O)c(C(=O)O)cn1c23` (stereo not given), for which the MIC99 came to 3.01 µM (≈ 1.56 µg/mL). In the case of `CC1CN(c2c(F)c([N+](=O)[O-])c3c(=O)c(C(=O)O)cn4c3c2OCC4C)CC(C)O1` (stereo not given), the MIC99 stood at 3.7 µM (≈ 1.56 µg/mL). This MIC99 and that of the compound before are within 1.5-fold of each other. On the same count and under the same terms, as for `CC1CN(c2c(F)cc3c(=O)c(C(=O)O)cn4c3c2OCC4C)CC(C)O1` (stereo not given), the figure is 8.3 µM (≈ 3.12 µg/mL). On the same count and under the same terms, as for `CC1COc2c(N3CCN(Cc4ccc5c(c4)OCO5)CC3)c(F)c([N+](=O)[O-])c3c(=O)c(C(=O)O)cn1c23` (stereo not given), the figure is 5.95 µM (≈ 3.13 µg/mL); as for `CC1COc2c(N3CCc4ccccc4C3C(=O)NC(C)(C)C)c(F)c([N+](=O)[O-])c3c(=O)c(C(=O)O)cn1c23` (stereo not given), 1.45 µM (≈ 0.781 µg/mL); as for `CC1COc2c(N3CCC4(CC3)OCCO4)c(F)c(N)c3c(=O)c(C(=O)O)cn1c23` (stereo not given), 3.72 µM (≈ 1.56 µg/mL). In turn, `CC1COc2c(N3CCSCC3)c(F)c([N+](=O)[O-])c3c(=O)c(C(=O)O)cn1c23` (stereo not given) yielded an MIC99 of 1.91 µM (≈ 0.782 µg/mL). Same read-out and setting: as for `CC1COc2c(N3CCc4ccccc4C3C(=O)NC(C)(C)C)c(F)cc3c(=O)c(C(=O)O)cn1c23` (stereo not given), the figure is 3.16 µM (≈ 1.56 µg/mL); as for `CC1COc2c(N3CCSCC3)c(F)cc3c(=O)c(C(=O)O)cn1c23` (stereo not given), 8.59 µM (≈ 3.13 µg/mL); as for `CC1COc2c(N3CCN(C)C(c4ccccc4)C3)c(F)c([N+](=O)[O-])c3c(=O)c(C(=O)O)cn1c23` (stereo not given), 3.23 µM (≈ 1.56 µg/mL). `CC1COc2c(N3CCn4cc(C(=O)O)nc4C3)c(F)c([N+](=O)[O-])c3c(=O)c(C(=O)O)cn1c23` (stereo not given) displayed an MIC99 of 0.09 µM (≈ 0.0426 µg/mL). Same read-out and setting: with `CC1COc2c(N3CCC(n4c(=O)[nH]c5cc(Cl)ccc54)CC3)c(F)c([N+](=O)[O-])c3c(=O)c(C(=O)O)cn1c23` (stereo not given) the figure was 0.34 µM (≈ 0.19 µg/mL); with `COc1cc2c(cc1OC)CN(c1c(F)cc3c(=O)c(C(=O)O)cn4c3c1OCC4C)CC2` (stereo not given), 3.43 µM (≈ 1.56 µg/mL). On the same count and under the same terms, with `NNC(=O)c1ccncc1` [ISONIAZID] the figure was 45.6 µM (≈ 6.25 µg/mL). The same measure, in the same setting: as for `CC1COc2c(N3CCN(C)CC3)c(F)cc3c(=O)c(C(=O)O)cn1c23` (stereo not given) [OFLOXACIN], the figure is 34.6 µM (≈ 12.5 µg/mL).

System in a further test: not listed separately
The test can be described thus: Selectivity index, Ratio of IC50 for human Vero cells to MIC99 for multidrug resistant Mycobacterium tuberculosis. The test is classed as functional.
For `CC1COc2c(N3CCn4cc(C(=O)O)nc4C3)c(F)c([N+](=O)[O-])c3c(=O)c(C(=O)O)cn1c23` (stereo not given), the Selectivity index is above 1467.

What is called MIC99 is an inhibitory concentration at the 99% level, which refers to growth in some studies and to a panel of isolates in others. Low values mean higher susceptibility, high ones lower susceptibility.
